The source of these data is ChEMBL document CHEMBL1122522, “Conformationally restricted retinoids” (1984).

Assay [1] concerns Cricetinae gen. sp. The experiment in a line: Activity of compound the was expressed as ratio of active hamster tracheal organ cultures(TOC) to the total cultures at 10e-9 M concentration; 5/19. Type of assay: functional, Cricetulus griseus, Trachea. The method in brief:
(§1)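 Tracheal organ cultures came from vitamin A-deficient hamsters. Each culture was scored for reversal of keratinization and reported as active cultures out of total cultures at each retinoid concentration tested (10⁻⁸ to 10⁻¹² M). The protocol followed earlier published methods.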

In assay [2] the test system is Cricetinae gen. sp. The experiment in a line: Molarity required to effect reversal of keratinization in 50% of cultures. It is filed as functional, Cricetulus griseus.
The subject of assay [3] is Cricetinae gen. sp. Kind of assay: Activity of compound the was expressed as ratio of active hamster tracheal organ cultures(TOC) to the total cultures at 10e-12 M concentration; 4/15. It is filed as functional, Cricetulus griseus, Trachea.
The subject of assay [4] is Cricetinae gen. sp. The experiment in a line: Activity of compound the was expressed as ratio of active hamster tracheal organ cultures(TOC) to the total cultures at 10e-11 M concentration; 17/22. It is filed as functional, Cricetulus griseus, Trachea.
For assay [5], the system named is Cricetinae gen. sp. The experiment in a line: Activity of compound the was expressed as ratio of active hamster tracheal organ cultures(TOC) to the total cultures at 10e-10 M concentration; 21/22. It is filed as functional, Cricetulus griseus, Trachea.
Assay [6] has as its system Cricetinae gen. sp. Kind of assay: Activity of compound the was expressed as ratio of active hamster tracheal organ cultures(TOC) to the total cultures at 10e-10 M concentration; 6/13. It is filed as functional, Cricetulus griseus, Trachea. The method in brief:
as §1

The subject of assay [7] is Cricetinae gen. sp. The experiment in a line: Activity of compound the was expressed as ratio of active hamster tracheal organ cultures(TOC) to the total cultures at 10e-9 M concentration; 11/12. It is filed as functional, Cricetulus griseus, Trachea. The essentials: as §1
Assay [8] deals with Cricetinae gen. sp. Kind of assay: Activity of compound the was expressed as ratio of active hamster tracheal organ cultures(TOC) to the total cultures at 10e-8 M concentration; 7/7. It is filed as functional, Cricetulus griseus, Trachea. To be noted: at 0.01 µM.
In assay [9] the test system is Cricetinae gen. sp. The experiment in a line: Activity of compound the was expressed as ratio of active hamster tracheal organ cultures(TOC) to the total cultures at 10e-11 M concentration; 1/5. It is filed as functional, Cricetulus griseus, Trachea. The method in brief:
as §1

Assay [10] has as its target T1, Ornithine decarboxylase (Mus musculus) (UniProt P00860).
T1 sequence (whole entry): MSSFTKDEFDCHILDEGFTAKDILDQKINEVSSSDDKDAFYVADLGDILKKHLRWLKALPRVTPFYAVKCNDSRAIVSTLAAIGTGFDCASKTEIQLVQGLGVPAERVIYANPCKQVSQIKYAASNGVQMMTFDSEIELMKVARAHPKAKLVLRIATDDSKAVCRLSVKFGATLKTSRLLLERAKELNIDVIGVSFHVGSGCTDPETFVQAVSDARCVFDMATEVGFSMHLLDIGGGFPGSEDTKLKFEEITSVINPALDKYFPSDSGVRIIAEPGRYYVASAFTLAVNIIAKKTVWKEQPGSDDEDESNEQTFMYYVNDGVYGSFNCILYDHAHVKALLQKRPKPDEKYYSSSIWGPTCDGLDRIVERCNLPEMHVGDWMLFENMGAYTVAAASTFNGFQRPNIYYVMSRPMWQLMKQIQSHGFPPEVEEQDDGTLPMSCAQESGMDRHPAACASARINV
Kind of assay: Inhibition of the induction of ornithine decarboxylase in mouse epidermis by the tumor promoter 12-O-tetradecanoylphorbol-13-acetate (ODC) at dose 17 nmol; Inhibition not significant.

Assay [11] has as its system Cricetinae gen. sp. Kind of assay: Molarity required to effect reversal of keratinization in 50% of the cultures. It is filed as functional, Cricetulus griseus. The method in brief: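 Tracheal organ cultures from vitamin A-deficient hamsters were scored for reversal of keratinization across a range of molar retinoid concentrations. The value is the concentration reversing keratinization in 50% of cultures, read from active/total culture counts.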

Assay [12] deals with T1, Ornithine decarboxylase (Mus musculus). Kind of assay: Inhibition of the induction of ornithine decarboxylase in mouse epidermis by the tumor promoter 12-O-tetradecanoylphorbol-13-acetate (ODC) at dose 1.7 nmol; Inhibition not significant.
Assay [13] concerns Cricetinae gen. sp. The experiment in a line: Activity of compound the was expressed as ratio of active hamster tracheal organ cultures(TOC) to the total cultures at 10e-9 M concentration; 1/6. Type of assay: functional, Cricetulus griseus, Trachea. The method in brief: as §1
In assay [14] the test system is Cricetinae gen. sp. The experiment in a line: Activity of compound the was expressed as ratio of active hamster tracheal organ cultures(TOC) to the total cultures at 10e-10 M concentration; 2/7. Type of assay: functional, Cricetulus griseus, Trachea. The method in brief:
as §1

In assay [15] the test system is Cricetinae gen. sp. The experiment in a line: Activity of compound the was expressed as ratio of active hamster tracheal organ cultures(TOC) to the total cultures at 10e-10 M concentration; 1/7. Type of assay: functional, Cricetulus griseus, Trachea. The essentials:
as §1

The subject of assay [16] is Cricetinae gen. sp. The experiment in a line: Activity of compound the was expressed as ratio of active hamster tracheal organ cultures(TOC) to the total cultures at 10e-9 M concentration; 2/7. Type of assay: functional, Cricetulus griseus, Trachea. The essentials: as §1
For assay [17], the target named is T1, Ornithine decarboxylase (Mus musculus). The experiment in a line: Inhibition of the induction of ornithine decarboxylase in mouse epidermis by the tumor promoter 12-O-tetradecanoylphorbol-13-acetate (ODC) at dose 17 nmol * * inhibition not significant.
Assay [18] shares this target. Kind of assay: Inhibition of the induction of ornithine decarboxylase in mouse epidermis by the tumor promoter 12-O-tetradecanoylphorbol-13-acetate (ODC) at dose 1.7 nmol * * inhibition not significant.
The test system of assay [19] is Cricetinae gen. sp. The experiment in a line: Activity of compound the was expressed as ratio of active hamster tracheal organ cultures(TOC) to the total cultures at 10e-8 M concentration; 3/7. It is filed as functional, Cricetulus griseus, Trachea. The essentials:
as §1

Regarding `CCOC(=O)/C=C(C)/C=C/C=C(C)/C=C/C1=CC2CCC1C2` (configuration not stated), the Activity with Cricetinae gen. sp. [1] was determined as 26%. In the assay on Cricetinae gen. sp. [2], the ED50 is on record as greater than 1e-09.
Consider `CC1(C)CCC(C)(C)c2cc(-c3ccc4cc(C(=O)O)ccc4c3)ccc21`, for which the Activity with Cricetinae gen. sp. [3] is reported as 4%; in the assay with Cricetinae gen. sp. [4], 17%; in the assay with Cricetinae gen. sp. [5], 21%. In addition, the ED50 with Cricetinae gen. sp. [2] is recorded as 3e-12.
With `CC1=C(/C=C/c2ccc3cc(C(=O)O)ccc3c2)C(C)(C)CCC1`, the Activity with Cricetinae gen. sp. [6] came to 6%; with Cricetinae gen. sp. [7], 92%; in the assay on Cricetinae gen. sp. [8] it was 7%; in the assay on Cricetinae gen. sp. [9], 1%. Also, the ED50 with Cricetinae gen. sp. [2] was found to be 1e-10.
`CCOC(=O)c1cccc(/C=C(C)/C=C/C2=C(C)CCCC2(C)C)c1`: the inhibition in assay [10] amounted to 6%; in [12], 13%. Besides, the ED50 in the assay with Cricetinae gen. sp. [11] is greater than 1e-08. For the same compound, the Activity in the assay with Cricetinae gen. sp. [13] was found to be 1%; in the assay with Cricetinae gen. sp. [14], 2%.
On to `CCOC(=O)c1ccc([C@H]2CC2c2ccc3c(c2)C2CCC3C2)cc1` (some centres not stated), for which the values for the Activity with Cricetinae gen. sp. [15], in the assay with Cricetinae gen. sp. [16] and in the assay on Cricetinae gen. sp. [19] were 1%, 29% and 3%, respectively. For the same compound, the inhibition turned out to be 4% in [17] and 0% in [18]. In addition, in the assay with Cricetinae gen. sp. [2], the ED50 is greater than 1e-08.

Broadly, the inhibition is how much of the control response was suppressed.
